The subject of series [1] is Rattus norvegicus. The experiment in a line: Area under curve (AUC) at a dose 1 mg/kg was determined in rat liver. The series is classed as ADME, organism-based. Also on record: dose 1 mg/kg. The following applies: in vivo. The method, boiled down: (§1)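 Male Sprague–Dawley rats with femoral and jugular venous catheters (5 rats), dosed alone or in cassettes of up to five compounds by 2 h constant-rate femoral vein infusion at 1 to 10 mg/kg. One rat killed at 0.25, 2, 8, 16 and 24 h after infusion start. Liver, kidney and lung homogenates assayed by HPLC/MS/MS. Tissue AUC0–24 h normalized to 1 mg/kg.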

The subject of series [2] is Rattus norvegicus. The experiment in a line: Area under curve (AUC) at a dose 1 mg/kg was determined in rat lung. The series is classed as ADME, organism-based. Also on record: dose 1 mg/kg. The conditions noted are these: in vivo. An outline of the steps:
as §1

The test system of series [3] is Rattus norvegicus. Briefly: Area under curve (AUC) at a dose 1 mg/kg was determined in rat kidney. It counts as ADME, organism-based. On the set-up: dose 1 mg/kg. The conditions noted are these: in vivo. The method, boiled down: as §1
A further series has as its system Pseudomonas aeruginosa. Briefly: Minimum potentiation concentration required to reduce (potentiate) the activity of antibacterial drug-levofloxacin for Pseudomonas aeruginosa by n-fold in the absence of horse serum. The series is classed as functional.
Series [4] in a line: Partition coefficient (logP). It counts as physicochemical. The conditions noted are these: octanol/water.
Series [5] in a line: Partition coefficient (logD). It counts as physicochemical. The following applies: octanol/water.
Series [6] in a line: Ionization constant (pKa1) of compound was determined. It counts as physicochemical. The conditions noted are these: read-out: pKa1.
Series [7] can be described thus: Ionization constant (pKa2) of compound was determined. It counts as physicochemical. The conditions noted are these: read-out: pKa2.
The nature of series [8]: T1/2 (half life) of compound after 2 hr iv infusion of 8.4 mg/kg in three rat. It counts as ADME, organism-based. On the set-up: dose 8.4 mg/kg, route intravenous. The following applies: in vivo.
A short description of series [9]: Steady state volume distribution (Vss) of compound after 2 hr iv infusion of 8.4 mg/kg in three rat. The following applies: in vivo, read-out: Vss. On the set-up: dose 8.4 mg/kg, route intravenous. The series is classed as ADME, organism-based.
A short description of series [10]: Clearance (Cl) of compound after 2 h iv infusion of 8.4 mg/kg in three rat. The conditions noted are these: in vivo. Also on record: dose 8.4 mg/kg, route intravenous. The series is classed as ADME, organism-based.

Where only a bound is given, the exact number is not on record here.

The values that follow come from ChEMBL document CHEMBL1136463, “The relationship between physicochemical properties, in vitro activity and pharmacokinetic profiles of analogues of diamine-containing efflux pump inhibitors” (Bioorg Med Chem Lett, 2003).

Usually logP stands for the decadic logarithm of the partition coefficient of the neutral form, usually between octanol and water. Read a low logP as lower lipophilicity. As a reminder, the logD is lipophilicity at a set pH, counting ionised and neutral species. A higher logD goes with a more lipophilic compound. Broadly, the half-life is the time in which the quantity being followed falls by half. A higher half-life goes with slow loss. One may read the clearance as the rate of elimination divided by the concentration. Read a low clearance as inefficient removal.

Turning to `Cc1cc2nc([C@@H](CCc3ccccc3)NC(=O)[C@H]3C[C@H](N)CN3C(=O)CN)[nH]c2cc1C`, the AUC with Rattus norvegicus [1] worked out at 176 mg·h/kg; in the series with Rattus norvegicus [2], 5 mg·h/kg; with Rattus norvegicus [3] it was 133 mg·h/kg. In addition, the MPC with Pseudomonas aeruginosa is 5 µg/mL. The compound further returned a logP in series [4] of 2.8. Moreover, the log distribution coefficient (logD) in series [5] stood at 1.9.
In the case of `NCC(=O)N1C[C@@H](N)C[C@@H]1C(=O)N[C@H](CCc1ccccc1)C(=O)Nc1ccc2ncccc2c1`, the AUC worked out at 12 mg·h/kg with Rattus norvegicus [1], 4 mg·h/kg in the series on Rattus norvegicus [2] and 96 mg·h/kg in the series on Rattus norvegicus [3]. Further, the pKa amounted to 8.2 in series [6] and 7.2 in [7]. In addition, the MPC in the series on Pseudomonas aeruginosa was determined as 20 µg/mL. In series [4], this compound gave a lipophilicity (logP) of 1.4. In [5], this compound returned a log distribution coefficient (logD) of 0.5.
Take `C[C@@H](N)C(=O)N[C@H](CCc1ccccc1)C(=O)Nc1cnc2ccccc2c1`: the values for the AUC in the series on Rattus norvegicus [1] and with Rattus norvegicus [3] were 5.5 mg·h/kg and 8.5 mg·h/kg, respectively.
On to `NC[C@@H]1CN[C@@H](C(=O)N[C@H](CCc2ccccc2)C(=O)Nc2cnc3ccccc3c2)C1`, for which the pKa in series [6] was 9.6; in series [7] it was 6.8. The MPC with Pseudomonas aeruginosa was 5 µg/mL.
Turning to `N[C@@H]1CN[C@@H](CC(=O)N[C@H](CCc2ccccc2)C(=O)Nc2cnc3ccccc3c2)C1`, the pKa in [6] turned out to be 9.3; in series [7], 6.3. Besides, the MPC in the series on Pseudomonas aeruginosa is 5 µg/mL.
`NC[C@@H]1CN[C@@H](C(=O)N[C@H](CCc2ccccc2)C(=O)Nc2ccc3ncccc3c2)C1` showed a half-life in series [8] of 43.8 min. For the same compound, the values for the AUC in the series on Rattus norvegicus [1], in the series with Rattus norvegicus [2] and with Rattus norvegicus [3] were 22 mg·h/kg, 15 mg·h/kg and 56 mg·h/kg, respectively. The pKa is 9.6 in [6] and 6.9 in series [7]. The Vd in series [9] worked out at 0.5 L/kg. The compound further had a clearance in series [10] of 1.6 L/h/kg. For the same compound, the MPC in the series with Pseudomonas aeruginosa worked out at 10 µg/mL. The log partition coefficient (logP) in series [4] was 2.3. In series [5], this compound displayed a logD of 0.5.
Consider `NCC(=O)N1C[C@@H](N)C[C@@H]1C(=O)N[C@H](CCc1ccccc1)C(=O)Nc1cnc2ccccc2c1`, for which the AUC worked out at 20 mg·h/kg with Rattus norvegicus [1], 3 mg·h/kg in the series on Rattus norvegicus [2] and 79 mg·h/kg with Rattus norvegicus [3]. For the same compound, the pKa in series [6] came to 8.1; in [7], 7.1. Besides, the MPC with Pseudomonas aeruginosa was 10 µg/mL. The compound also came in with a logP in series [4] of 1.8. This compound also registered a logD in series [5] of 0.9.
As for `NCC(=O)N1CCNC(C(=O)N[C@H](CCc2ccccc2)C(=O)Nc2cnc3ccccc3c2)C1` (stereo partly drawn), the pKa in [6] was determined as 8.5; in series [7], 5.4. The MPC in the series on Pseudomonas aeruginosa was over 40 µg/mL.
Regarding `N[C@@H]1CN[C@@H](C(=O)N[C@H](CCc2ccccc2)C(=O)Nc2cnc3ccccc3c2)C1`, the figures for the AUC in the series on Rattus norvegicus [1], in the series on Rattus norvegicus [2] and in the series on Rattus norvegicus [3] were 13 mg·h/kg, 14 mg·h/kg and 25 mg·h/kg, respectively. Also, the pKa in series [6] stood at 8.8; in series [7] it was 5.2. Also, the MPC in the series on Pseudomonas aeruginosa was over 40 µg/mL. This compound came in with a logP in [4] of 2.3. This compound also registered a logD in series [5] of 1.1.
In the case of `NCC(=O)N1C[C@@H](CN)C[C@@H]1C(=O)N[C@H](CCc1ccccc1)C(=O)Nc1ccc2ncccc2c1`, the results for the AUC in the series on Rattus norvegicus [1], in the series on Rattus norvegicus [2] and in the series with Rattus norvegicus [3] were 26 mg·h/kg, 4 mg·h/kg and 100 mg·h/kg, respectively. Further, the pKa came out at 9 in series [6] and 7.7 in series [7]. In addition, the MPC with Pseudomonas aeruginosa worked out at 10 µg/mL. In series [4], this compound showed a logP of 1.2. Further, the logD in [5] was -0.5.
Turning to `NCC(=O)N1CCNCC1C(=O)N[C@H](CCc1ccccc1)C(=O)Nc1cnc2ccccc2c1` (stereo partly drawn), the pKa worked out at 8.2 in series [6] and 6.3 in series [7]. Also, the MPC in the series with Pseudomonas aeruginosa came to 20 µg/mL.
